This is an account of results in PubChem BioAssay.

Test [1] can be described thus: inhibitors of TNFa-induced NFkB p65 translocation, primary screen, imaging, HUVEC, MLSMR starter and 10KST1 sets (AID 438;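 active = inhibition above 20% together with a positive visual image hit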;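 also: compound added about 3h40 before a 20 min TNFalpha stimulation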;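 as to inhibition: signal is the nuclear over cytoplasmic p65 intensity ratio per well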). Conditions: HUVEC TNFa-induced p65 nuclear translocation; cell count: measured here: nuclei count (cytotoxicity indicator), at 2.08 µM; inhibition: at 2 µM, stronger effect = higher value, 0% TNFa-plus-vehicle, 100% no-TNFa wells.
The nature of test [2]: inhibitors of mutant huntingtin aggregation, primary screen, imaging, exon1htt(103Q)mCFP cells, high-content imaging (AID 483;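 active = visual image review flags a hit and inhibition of aggregation exceeds 20%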;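 also: compound exposure lasted 3 days before fixation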;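 as to nuclei count: percent of the per-plate median nuclei count of sample wells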). Conditions: exon1htt(103Q)mCFP cell line, aggregate imaging, at 2 µM; inhibition of aggregation: stronger effect = higher value; nuclei count: measured here: cell count, toxicity.
Test [3] is described as follows: inhibitors of E-selectin induction by TNFa, primary screen, imaging, HUVEC, immunofluorescence, MLSMR starter and 10KST1 sets (AID 487).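 As to inhibition: signal is fraction of cell area covered by stained E-selectin grains.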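 As to nuclei count: 100% = median nuclei count of all wells on the same plate.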 The conditions noted are these: HUVEC TNFalpha-induced E-selectin immunofluorescence imaging, at 2 µM; inhibition: stronger effect = higher value; nuclei count: measured here: cell number, toxicity.
Test [4] concerns the target Voltage-gated potassium channel subunit beta-2 (Rattus norvegicus) (UniProt P62483). As to the kind of experiment: KvBeta enzyme negative modulators, primary screen, biochemical, NADPH fluorescence (AID 622;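 active = fluorescence slope higher than the sample average by over 3 SD, cut at about -0.22 in these data, passing the limit was not always enough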;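 also: slope of raw intensity against log time taken from 70 to 1610 s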). Conditions: recombinant KvBeta, 4-cyanobenzaldehyde reduction, at 10 µM, stronger effect = higher value.
Test [5] shares this target. As to the kind of experiment: KvBeta positive modulators, primary screen, biochemical, NADPH fluorescence (AID 623;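 active = NADPH fluorescence slope more negative than the mean of all samples by about 3 SD, 99.7% confidence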;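 also: fluorescence intensity change per second fitted from 20 to 320 s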). The conditions noted are these: Recombinant KvBeta, NADPH fluorescence decrease slope, 10 min; at 10 µM; stronger effect = lower value.
The target in test [6] is Muscarinic acetylcholine receptor M4 (Homo sapiens) (UniProt P08173). As to the kind of experiment: compounds altering M4/GIRK thallium flux, either direction, primary screen, M4 allosteric agonist project, cell-based, HEK293 M4/GIRK, BTC-AM (AID 625;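 active = fluorescence slope after compound addition differing from the mean of all tested samples at 99.7% confidence, mostly higher but some lower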;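 also: thallium influx through GIRK channels coupled to M4 in HEK293 cells with BTC-AM dye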). Conditions: at 10 µM, actives lie on both sides. The method, boiled down: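 assay system = HEK293 cells with M4 receptor and GIRK channels | medium = pH 7.3 thallium assay buffer | doses = 10 µM final, single point | timing = cells overnight at 37 °C, BTC-AM loading 1 h, reads 2 min total | signal = BTC-AM fluorescence, 1 Hz kinetic reads | read-out = post-addition slope, 15–24 s, of baseline-normalized fluorescence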
Sequence of Muscarinic acetylcholine receptor M4 (Homo sapiens) (P08173 whole entry, looked up): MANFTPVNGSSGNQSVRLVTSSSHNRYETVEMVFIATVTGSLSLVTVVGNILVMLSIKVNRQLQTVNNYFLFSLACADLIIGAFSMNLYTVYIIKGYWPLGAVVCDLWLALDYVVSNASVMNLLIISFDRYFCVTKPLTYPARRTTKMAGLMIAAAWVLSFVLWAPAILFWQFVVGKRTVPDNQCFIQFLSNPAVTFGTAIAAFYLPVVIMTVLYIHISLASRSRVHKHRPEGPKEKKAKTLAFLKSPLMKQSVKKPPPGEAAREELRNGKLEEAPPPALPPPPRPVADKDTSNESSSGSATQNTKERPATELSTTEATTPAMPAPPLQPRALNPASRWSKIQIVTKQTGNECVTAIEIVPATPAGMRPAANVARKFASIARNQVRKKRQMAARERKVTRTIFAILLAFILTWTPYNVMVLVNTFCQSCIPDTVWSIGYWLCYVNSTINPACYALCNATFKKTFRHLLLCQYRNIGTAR

The nature of test [7]: inhibitors of Sendai virus-induced IRF3 signaling, primary screen, TLR/RLR signaling modifier project, cell-based, Sendai virus stimulus, luciferase, 10K MLSCN set (AID 602276;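 active = inhibition at or above 50% at 10 µM; inactive = inhibition below 50%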;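 also: firefly luciferase from ISG56 promoter only with Renilla not read in this screen; 0% = Sendai virus plus DMSO and 100% = medium plus DMSO without virus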). The conditions noted are these: HEK293 RL24 IRF3 luciferase reporter, at 10 µM, stronger effect = higher value.
The nature of test [8]: inhibitors of poly I:C-induced TLR3 signaling, primary screen, cell-based, poly I:C stimulus, luciferase, 10K MLSCN set (AID 602277;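 active = inhibition of the reporter signal at or above 50%; inactive = inhibition below 50%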). The conditions noted are these: HEK293-TLR3 RL24 IRF3 luciferase reporter, at 10 µM, stronger effect = higher value.

Activity calls are given as the source filed them.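 The calls were made as follows, unless noted: active = visually confirmed hit in the image check and inhibition above 20%; inconclusive = visually confirmed hit but inhibition not above 20%; inactive = no visual hit in the image check.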

Sequence of Voltage-gated potassium channel subunit beta-2 (Rattus norvegicus) (P62483 whole entry, looked up): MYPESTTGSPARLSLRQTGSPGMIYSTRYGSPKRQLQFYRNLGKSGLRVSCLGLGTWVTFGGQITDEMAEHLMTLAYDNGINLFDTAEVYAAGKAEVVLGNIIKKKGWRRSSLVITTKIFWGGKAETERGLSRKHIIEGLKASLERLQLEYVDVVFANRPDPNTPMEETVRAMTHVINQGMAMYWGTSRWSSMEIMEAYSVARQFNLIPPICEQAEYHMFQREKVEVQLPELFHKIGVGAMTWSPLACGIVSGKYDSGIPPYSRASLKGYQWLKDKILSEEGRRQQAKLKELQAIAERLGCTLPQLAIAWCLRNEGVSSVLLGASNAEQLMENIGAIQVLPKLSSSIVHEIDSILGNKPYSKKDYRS

As to `CCN(CC)S(=O)(=O)N1CCC(C(=O)NCC2COc3ccccc3O2)CC1` (stereo not given), the cell count in test [1] turned out to be 616. In addition, the inhibition was 17% (inactive) in test [1], -27.8% (inactive) in test [3], -4.12% (inactive) in test [7] and 1.83% (inactive) in test [8]. Besides, the inhibition of aggregation in test [2] is -12.4% (inactive). Further, the nuclei count came to 88.5% in test [2] and 115% in test [3]. Also, the results for the fluorescence slope in test [4] and in test [6] were -0.494 (inactive) and 0.00755 (inactive), respectively. Also, the NADPH fluorescence slope in test [5] was 2.9e-05 (inactive).
In the case of `COC(=O)c1[nH]c2c(c1C)C(=O)CC(c1cccs1)C2` (stereo not given), in test [1], the cell count is 315. Besides, the inhibition in test [1] was 4.5% (inactive); in test [3] it was -126% (inactive); in test [7], 34.9% (inactive); in test [8], 79.5% (active). In addition, the inhibition of aggregation in test [2] was -123% (inactive). For the same compound, the nuclei count in test [2] was determined as 2%; in test [3] it was 134%. Further, the fluorescence slope in test [4] is -0.473 (inactive); in test [6], 0.00476 (inactive). Moreover, in test [5], the NADPH fluorescence slope was -2.2e-05 (inactive).
Turning to `O=C(O)c1cc2c([nH]c1=O)CCCC2`, in test [1], the cell count was determined as 661. Further, the inhibition in test [1] was -18.4% (inactive); in test [3] it was -0.2% (inactive); in test [7] it was 13.7% (inactive); in test [8], 24.4% (inactive). For the same compound, the inhibition of aggregation in test [2] is 24.5% (inactive). Further, the nuclei count in test [2] worked out at 96.3%; in test [3], 100%. For the same compound, the fluorescence slope was -0.585 (inactive) in test [4] and 0.00466 (inactive) in test [6]. Besides, the NADPH fluorescence slope in test [5] is 2.3e-05 (inactive).
In the case of `CC1CCN(CCCNC(=O)c2cn(C)c3ccc(S(=O)(=O)N4CCCC4)cc3c2=O)CC1`, the cell count in test [1] came to 515. In addition, the inhibition is 1.8% (inactive) in test [1], 18.8% (inactive) in test [3], 3.75% (inactive) in test [7] and 21.7% (inactive) in test [8]. In addition, the inhibition of aggregation in test [2] is 0% (inactive). For the same compound, the nuclei count in test [2] came out at 93.4%; in test [3], 61.5%. Further, the fluorescence slope in test [4] is -0.321 (inactive); in test [6], 0.00713 (inactive). Also, the NADPH fluorescence slope in test [5] was -5.9e-05 (inactive).
With `CC(=O)Nc1ccn(-c2ccccc2)n1`, the cell count in test [1] was found to be 595. In addition, the inhibition in test [1] is 1.8% (inactive); in test [3] it was -113% (inactive); in test [7], -39.2% (inactive); in test [8] it was -34.3% (inactive). Moreover, the inhibition of aggregation in test [2] is -0.5% (inactive). For the same compound, the nuclei count in test [2] was found to be 108%; in test [3] it was 136%. For the same compound, the fluorescence slope was -0.584 (inactive) in test [4] and 0.00818 (inactive) in test [6]. In addition, the NADPH fluorescence slope in test [5] was -9.6e-06 (inactive).
Turning to `O=C(Nc1cccc(C(=O)N2CCOCC2)c1)c1cccnc1`, in test [1], the cell count was 282. For the same compound, the inhibition in test [1] is -15.4% (inactive); in test [3] it was -25.3% (inactive); in test [7], -1.23% (inactive); in test [8], 0.71% (inactive). For the same compound, in test [2], the inhibition of aggregation was -7.7% (inactive). Moreover, the nuclei count worked out at 106% in test [2] and 116% in test [3]. The fluorescence slope in test [4] was -0.546 (inactive); in test [6], 0.00393 (inactive). Moreover, the NADPH fluorescence slope in test [5] was -0.000161 (inactive).
In the case of `Cc1sc2ncnc(OCC(=O)N3CCN(S(=O)(=O)c4ccc(Cl)cc4)CC3)c2c1C`, the cell count in test [1] was determined as 682. Also, the inhibition in test [1] is -9.4% (inactive); in test [3], -50.8% (inactive); in test [7] it was -76.1% (inactive); in test [8], 98.9% (active). In addition, the inhibition of aggregation in test [2] is -30.8% (inactive). Moreover, the figures for the nuclei count in test [2] and in test [3] were 122% and 124%, respectively. In addition, the fluorescence slope in test [4] is -0.612 (inactive); in test [6], 0.00511 (inactive). Further, the NADPH fluorescence slope in test [5] was -4.9e-06 (inactive).
On to `CC(C)(C)N(Cc1cc2ccccc2[nH]c1=O)C(=O)C1CCCCC1`, for which the cell count in test [1] was 510. The inhibition in test [1] was -1.4% (inactive); in test [3], 4% (inactive); in test [7] it was -3.62% (inactive); in test [8], 9.15% (inactive). The inhibition of aggregation in test [2] is -4.5% (inactive). Moreover, the nuclei count in test [2] is 110%; in test [3], 95.6%. Besides, the fluorescence slope in test [4] is -0.455 (inactive); in test [6], 0.00597 (inactive). In test [5], the NADPH fluorescence slope was -7.9e-05 (inactive).
`Cc1ccc(S(=O)(=O)N2CCOCC2)cc1C(=O)OCC(=O)N1CCc2ccccc2C1`: the cell count in test [1] was determined as 538. Also, the inhibition was -12.2% (inactive) in test [1], -184% (inactive) in test [3], 4.57% (inactive) in test [7] and 6.74% (inactive) in test [8]. The inhibition of aggregation in test [2] is 5.4% (inactive). Further, the nuclei count in test [2] was 98.4%; in test [3], 132%. Also, the fluorescence slope is -0.4 (inactive) in test [4] and 0.00607 (inactive) in test [6]. Besides, the NADPH fluorescence slope in test [5] was 5.8e-06 (inactive).
On to `CCOC(=O)COc1ccc(S(=O)(=O)N2CCc3ccccc3C2)cc1`, for which the cell count in test [1] was found to be 447. Further, the inhibition was 3.3% (inactive) in test [1], -5.1% (inactive) in test [3], 19.6% (inactive) in test [7] and 23.3% (inactive) in test [8]. Moreover, the inhibition of aggregation in test [2] is -59% (inactive). For the same compound, the nuclei count turned out to be 58.4% in test [2] and 96% in test [3]. The fluorescence slope in test [4] was -0.555 (inactive); in test [6], 0.00522 (inactive). The NADPH fluorescence slope in test [5] is -4.9e-05 (inactive).
